Laboratory results from ChEMBL document CHEMBL1165950, “Design and synthesis of new potent anticancer pyrazoles with high FLT3 kinase inhibitory selectivity” (Bioorg Med Chem, 2010).

How the values were obtained:
Format in all cases: functional
UACC-62 = experiment: Cytotoxicity against human UACC62 cells assessed as cell growth at 100 nM after 48 hrs by sulforhodamine B assay; conditions: UACC-62, 48 h, read-out: Activity
A498 = experiment: Cytotoxicity against human A498 cells assessed as cell growth at 100 nM after 48 hrs by sulforhodamine B assay; conditions: A498, 48 h, read-out: Activity
In short: (§1)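 NCI-60 five-dose screen. Cells were grown in RPMI 1640 with 5% FBS and 2 mM L-glutamine, plated at 5000–40,000 cells/well and preincubated for 24 h. Time-zero plates were TCA-fixed. DMSO-solubilized drug was added at five concentrations (10-fold or ½-log serial dilutions) for 48 h at 37 °C, 5% CO2. Cells were TCA-fixed, stained with 0.4% SRB and read at 515 nm. Percent growth used time-zero, control and test absorbances.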

TK-10 = experiment: Cytotoxicity against human TK10 cells assessed as cell growth at 100 nM after 48 hrs by sulforhodamine B assay; conditions: TK-10, 48 h, read-out: Activity
OVCAR-8 = experiment: Cytotoxicity against human OVCAR8 cells assessed as cell growth at 10 uM; conditions: read-out: Activity
In short: (§2)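 NCI-60 screen: cells grown in RPMI 1640 with 5% FBS and 2 mM L-glutamine, plated at 5000–40,000 cells/well according to doubling time, and preincubated 24 h at 37 °C, 5% CO2. The single 10 µM dose (DMSO stock) was added, then incubated 48 h. Cells were TCA-fixed and stained with 0.4% SRB, read at 515 nm, and growth % calculated against time-zero and control plates.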

MDA-MB-468 [1] = experiment: Cytotoxicity against human MDA-MB-468 cells assessed as cell growth at 10 uM; conditions: read-out: Activity; in short: as §2
K562 = experiment: Cytotoxicity against human K562 cells assessed as cell growth at 0.001 uM after 48 hrs by sulforhodamine B assay; conditions: K562, 48 h, read-out: Activity
[2] = Cytotoxicity against human […] cells assessed as cell growth at 0.001 uM after 48 hrs by sulforhodamine B assay; conditions: read-out: Activity
A549 = experiment: Cytotoxicity against human A549 cells assessed as cell growth at 0.001 uM after 48 hrs by sulforhodamine B assay; conditions: A549, 48 h, read-out: Activity; in short: as §1
EKVX = experiment: Cytotoxicity against human EKVX cells assessed as cell growth at 0.001 uM after 48 hrs by sulforhodamine B assay; conditions: read-out: Activity
UACC-257 = experiment: Cytotoxicity against human UACC257 cells assessed as cell growth at 1 uM after 48 hrs by sulforhodamine B assay; conditions: UACC-257, 48 h, read-out: Activity
COLO 205 = experiment: Cytotoxicity against human COLO205 cells assessed as cell growth at 0.001 uM after 48 hrs by sulforhodamine B assay; conditions: COLO 205, 48 h, read-out: Activity; in short: as §1
HT-29 = experiment: Cytotoxicity against human HT-29 cells assessed as cell growth at 0.001 uM after 48 hrs by sulforhodamine B assay; conditions: HT-29, 48 h, read-out: Activity
SW-620 = experiment: Cytotoxicity against human SW620 cells assessed as cell growth at 0.001 uM after 48 hrs by sulforhodamine B assay; conditions: SW-620, 48 h, read-out: Activity
PC-3 = experiment: Cytotoxicity against human PC3 cells assessed as cell growth at 0.001 uM after 48 hrs by sulforhodamine B assay; conditions: PC-3, 48 h, read-out: Activity
NCI-H23 [3] = experiment: Growth inhibition of human NCI-H23 cells after 48 hrs by sulforhodamine B assay; conditions: NCI-H23, 48 h; for CC50: read-out: LC50 (the source's name)
In short: (§3)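 NCI 60-cell screen, five-dose mode. Cells grown in RPMI 1640 with 5% FBS and 2 mM L-glutamine and plated at 5000-40,000 cells/well according to doubling time. After 24 h preincubation, a Tz plate was TCA-fixed. Five concentrations (10-fold or 1/2 log dilutions) were applied for 48 h at 37 °C. SRB staining read at 515 nm. IC50 taken from [(Ti-Tz)/(C-Tz)]×100 = 50.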

NCI-H522 = experiment: Growth inhibition of human NCI-H522 cells after 48 hrs by sulforhodamine B assay; conditions: NCI-H522, 48 h; for CC50: read-out: LC50 (the source's name); in short: as §3
LOX IMVI = experiment: Growth inhibition of human LOXIMVI cells after 48 hrs by sulforhodamine B assay; conditions: for CC50: read-out: LC50 (the source's name); in short: as §3
IGROV-1 = experiment: Growth inhibition of human IGROV1 cells after 48 hrs by sulforhodamine B assay; conditions: IGROV-1, 48 h; for CC50: read-out: LC50 (the source's name); in short: as §3
MCF7 = experiment: Cytotoxicity against human MCF7 cells assessed as cell growth at 0.01 uM after 48 hrs by sulforhodamine B assay; conditions: MCF7, 48 h, read-out: Activity
ACHN = experiment: Growth inhibition of human ACHN cells after 48 hrs by sulforhodamine B assay
In short: (§4)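 NCI five-dose SRB assay in RPMI 1640 with 5% FBS and 2 mM L-glutamine. Cells were preincubated 24 h, then exposed 48 h at 37 °C to five concentrations (10-fold or half-log serial dilutions from DMSO stocks). TCA fixation, SRB staining, and absorbance at 515 nm followed. IC50 was taken where [(Ti−Tz)/(C−Tz)]×100 = 50, with Tz as time-zero cell density.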

BT-549 = experiment: Growth inhibition of human BT549 cells after 48 hrs by sulforhodamine B assay; conditions: BT-549, 48 h; for CC50: read-out: LC50 (the source's name); in short: as §4
SR = experiment: Cytotoxicity against human SR cells assessed as cell growth at 10 uM; conditions: read-out: Activity; in short: as §2
[4] = Cytotoxicity against human Hs 578T cells assessed as cell growth at 1 uM after 48 hrs by sulforhodamine B assay; conditions: read-out: Activity
T47D = experiment: Cytotoxicity against human T47D cells assessed as cell growth at 1 uM after 48 hrs by sulforhodamine B assay; conditions: read-out: Activity
NCI-H322M = experiment: Cytotoxicity against human NCI-H322M cells assessed as cell growth at 10 uM; conditions: read-out: Activity; in short: as §2
MDA-MB-468 [5] = experiment: Cytotoxicity against human MDA-MB-468 cells assessed as cell growth at 1 uM after 48 hrs by sulforhodamine B assay; conditions: MDA-MB-468, 48 h, read-out: Activity
CCRF-CEM = experiment: Cytotoxicity against human CCRF-CEM cells assessed as cell growth at 10 uM after 48 hrs by sulforhodamine B assay; conditions: read-out: Activity; in short: as §1
NCI-H23 [6] = experiment: Cytotoxicity against human NCI-H23 cells assessed as cell growth at 10 uM after 48 hrs by sulforhodamine B assay; conditions: NCI-H23, 48 h, read-out: Activity
SK-MEL-5 = experiment: Cytotoxicity against human SK-MEL-5 cells assessed as cell growth at 10 uM after 48 hrs by sulforhodamine B assay; conditions: SK-MEL-5, 48 h, read-out: Activity
SK-OV-3 = experiment: Cytotoxicity against human SKOV3 cells assessed as cell growth at 10 uM after 48 hrs by sulforhodamine B assay; conditions: SK-OV-3, 48 h, read-out: Activity

## COc1cc(C)cc(-c2c(-c3ccnc(-c4ccc(C(C)=O)cc4)c3)cnn2CC#N)c1
UACC-62
  growth at 0.1 µM: 89%
A498
  growth at 0.1 µM: 65%
TK-10
  growth at 0.1 µM: 111%
OVCAR-8
  growth at 10 µM: 80.1%
MDA-MB-468 [1]
  growth at 10 µM: 26%
K562
  growth at 0.001 µM: 81%
[2]
  growth at 0.001 µM: 95%
A549
  growth at 0.001 µM: 95%
EKVX
  growth at 0.001 µM: 95%
UACC-257
  growth at 1 µM: 38%
COLO 205
  growth at 0.001 µM: 109%
HT-29
  growth at 0.001 µM: 110%
SW-620
  growth at 0.001 µM: 96%
PC-3
  growth at 0.001 µM: 101%
NCI-H23 [3]
  GI50: 3.9 µM
  TGI: > 100 µM
  CC50: > 100 µM
NCI-H522
  GI50: 1.93 µM
  TGI: 6.96 µM
  CC50: > 100 µM
LOX IMVI
  GI50: 3.39 µM
  TGI: > 100 µM
  CC50: > 100 µM
IGROV-1
  GI50: 3.57 µM
  TGI: > 100 µM
  CC50: > 100 µM
MCF7
  growth at 0.01 µM: 92%
ACHN
  GI50: 3.76 µM
  LC50 (concentration giving 50% net cell kill): > 100 µM
  TGI: > 100 µM
BT-549
  GI50: 3.12 µM
  TGI: > 100 µM
  CC50: > 100 µM
SR
  growth at 10 µM: 25%
[4]
  growth at 1 µM: -23%
T47D
  growth at 1 µM: -9%
NCI-H322M
  growth at 10 µM: 104%
MDA-MB-468 [5]
  growth at 1 µM: -48%
CCRF-CEM
  growth at 10 µM: 14%
NCI-H23 [6]
  growth at 10 µM: 18%
SK-MEL-5
  growth at 10 µM: -35%
SK-OV-3
  growth at 10 µM: 27%

## COc1cc(C)cc(-c2nn(CC#N)cc2-c2ccc(-c3cccc(C(C)=O)c3)nc2)c1
UACC-62
  growth at 0.1 µM: 71%
A498
  growth at 0.1 µM: 53%
TK-10
  growth at 0.1 µM: 101%
OVCAR-8
  growth at 10 µM: 31.4%
MDA-MB-468 [1]
  growth at 10 µM: -30.5%
K562
  growth at 0.001 µM: 82%
[2]
  growth at 0.001 µM: 100%
A549
  growth at 0.001 µM: 97%
EKVX
  growth at 0.001 µM: 99%
UACC-257
  growth at 1 µM: 34%
COLO 205
  growth at 0.001 µM: 103%
HT-29
  growth at 0.001 µM: 95%
SW-620
  growth at 0.001 µM: 96%
PC-3
  growth at 0.001 µM: 94%
NCI-H23 [3]
  GI50: 3.45 µM
  TGI: 84 µM
  CC50: > 100 µM
NCI-H522
  GI50: 1.64 µM
  TGI: 6.72 µM
  CC50: > 100 µM
LOX IMVI
  GI50: 3.52 µM
  TGI: > 100 µM
  CC50: > 100 µM
IGROV-1
  GI50: 2.73 µM
  TGI: 10.4 µM
  CC50: > 100 µM
MCF7
  growth at 0.01 µM: 97%
ACHN
  GI50: 4.19 µM
  LC50 (concentration giving 50% net cell kill): > 100 µM
  TGI: > 100 µM
BT-549
  GI50: 2.73 µM
  TGI: 15.1 µM
  CC50: > 100 µM
SR
  growth at 10 µM: 18.4%
[4]
  growth at 1 µM: -43%
T47D
  growth at 1 µM: -7%
NCI-H322M
  growth at 10 µM: 64.8%
MDA-MB-468 [5]
  growth at 1 µM: -42%
CCRF-CEM
  growth at 10 µM: 12%
NCI-H23 [6]
  growth at 10 µM: -1%
SK-MEL-5
  growth at 10 µM: -75%
SK-OV-3
  growth at 10 µM: -36%

## Cc1cc(O)cc(-c2nn(CC#N)cc2-c2ccnc(-c3ccc(Oc4ccccc4)cc3)c2)c1
UACC-62
  growth at 0.1 µM: 84%
A498
  growth at 0.1 µM: 84%
TK-10
  growth at 0.1 µM: 102%
OVCAR-8
  growth at 10 µM: 37.2%
MDA-MB-468 [1]
  growth at 10 µM: 6.32%
K562
  growth at 0.001 µM: 63%
[2]
  growth at 0.001 µM: 97%
A549
  growth at 0.001 µM: 96%
EKVX
  growth at 0.001 µM: 103%
UACC-257
  growth at 1 µM: -7%
COLO 205
  growth at 0.001 µM: 107%
HT-29
  growth at 0.001 µM: 95%
SW-620
  growth at 0.001 µM: 93%
PC-3
  growth at 0.001 µM: 98%
NCI-H23 [3]
  GI50: 1.94 µM
  TGI: 3.97 µM
  CC50: 8.13 µM
NCI-H522
  GI50: 2.72 µM
  TGI: 10.4 µM
  CC50: 35.1 µM
LOX IMVI
  GI50: 1.87 µM
  TGI: 3.39 µM
  CC50: 6.13 µM
IGROV-1
  GI50: 1.74 µM
  TGI: 3.75 µM
  CC50: 8.07 µM
MCF7
  growth at 0.01 µM: 92%
ACHN
  GI50: 2.84 µM
  LC50 (concentration giving 50% net cell kill): 33.8 µM
  TGI: 9.14 µM
BT-549
  GI50: 2.66 µM
  TGI: 11.2 µM
  CC50: 43.1 µM
SR
  growth at 10 µM: 32.4%
[4]
  growth at 1 µM: -23%
T47D
  growth at 1 µM: -26%
NCI-H322M
  growth at 10 µM: 80.7%
MDA-MB-468 [5]
  growth at 1 µM: -62%
CCRF-CEM
  growth at 10 µM: 14%
NCI-H23 [6]
  growth at 10 µM: -75%
SK-MEL-5
  growth at 10 µM: -100%
SK-OV-3
  growth at 10 µM: -99%
